A word on the MIC: it is the lowest concentration that inhibits growth of the organism. The low end stands for a more susceptible organism, the high end for a less susceptible organism.

In brackets after ≈: the same amount, converted by molar mass. Activity calls are given as the source filed them. No cut-off for these calls is given here.

The values that follow come from ChEMBL document CHEMBL1149642, “Molecular design of anti-MRSA agents based on the anacardic acid scaffold” (2007).

The test system of test [1] is Escherichia coli. The experiment in a line: Antibacterial activity against Escherichia coli ATCC 9637. In kind it is functional, organism-based. The gist of the method: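 Two-fold serial broth dilution in NYG broth (0.8% nutrient broth, 0.5% yeast extract, 0.1% glucose); compound dilutions in DMF, 30 µL added to 3 mL broth, inoculated with 30 µL overnight culture; 37 °C, 48 h; MIC = lowest concentration with no visible growth; top concentration 200 µg/mL (solubility-limited).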

The test system of test [2] is Staphylococcus aureus. The test can be described thus: Antibacterial activity against methicillin-resistant Staphylococcus aureus ATCC 33592 by broth dilution method. In kind it is functional. The gist of the method:
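Two-fold serial broth dilution in NYG broth (0.8% nutrient broth, 0.5% yeast extract, 0.1% glucose). Compound dilutions made in DMF and added 1:100 to broth. Inoculum was an overnight culture added at 1:100. Incubated at 37 °C for 48 h. MIC taken as the lowest concentration with no visible growth. Top concentration tested was 200 (solubility limit).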
(In broth dilution the organism is exposed to a series of concentrations in liquid medium.)

Regarding `O=C(O)c1c(O)cccc1CC1CCCCC1`, the outcome in test [1] was inactive. In test [2], this compound came in with a minimum inhibitory concentration (MIC) of 25 µg/mL (≈ 107 µM).

Consider `O=C(O)c1c(O)cccc1CC1CCCCCCCCCCC1`, for which, in test [1], the result was inactive. In test [2], this compound showed an MIC of 0.39 µg/mL (≈ 1.22 µM). On to `O=C(O)c1c(O)cccc1CCc1ccc(O)cc1`, for which the result in test [1] was inactive. This compound registered an MIC in test [2] of 50 µg/mL (≈ 194 µM).

As for `CCCCCC/C=C/CCCCCCCc1cccc(O)c1C(=O)O`, the result in test [1] was inactive. Moreover, the lowest concentration to inhibit growth in test [2] (MIC) was 6.25 µg/mL (≈ 18 µM). Taken in the same sequence, the figures for `O=C(O)c1c(O)cccc1CCc1cc(O)ccc1O` were “inactive” and 100 µg/mL (≈ 365 µM).

For the compound `O=C(O)c1c(O)cccc1CCc1ccc(O)c(O)c1`, the outcome in test [1] was inactive. In test [2], this compound displayed an MIC of 100 µg/mL (≈ 365 µM). As to `CCCCCC(CC)Cc1cccc(O)c1C(=O)O` (configuration not stated), the result in test [1] was inactive. In test [2], this compound gave an MIC of 6.25 µg/mL (≈ 23.6 µM). Regarding `CC(C)CCCC(C)CCCc1cccc(O)c1C(=O)O` (configuration not stated), the outcome in test [1] was inactive. This compound also came in with an MIC in test [2] of 0.39 µg/mL (≈ 1.33 µM). For `O=C(O)c1c(O)cccc1CCc1ccccc1`, in that order: “inactive” and 100 µg/mL (≈ 413 µM). Taken in the same sequence, the figures for `O=C(O)c1c(O)cccc1CC1CCCCCCC1` were “inactive” and 12.5 µg/mL (≈ 47.6 µM).

In the case of `O=C(O)c1c(O)cccc1CCc1cc(O)c(O)cc1O`, the outcome in test [1] was inactive. In addition, in test [2], the MIC was > 200 µg/mL.

Regarding `C=CC/C=C\C/C=C\CCCCCCCc1cccc(O)c1C(=O)OC`, the result in test [1] was inactive. Also, the MIC in test [2] was > 800 µg/mL.

Take `O=C(O)c1c(O)cccc1CC1CCCC1`: the outcome in test [1] was inactive. The compound also yielded an MIC in test [2] of 100 µg/mL (≈ 454 µM). For the compound `O=C(O)c1c(O)cccc1CCc1ccc(O)cc1O`, the result in test [1] was inactive. Moreover, the minimal inhibitory concentration (MIC) in test [2] was > 200 µg/mL. Consider `O=C(O)c1c(O)cccc1CCCCc1ccccc1`, for which the outcome in test [1] was inactive. Moreover, in test [2], the MIC was 25 µg/mL (≈ 92.5 µM). For `O=C(O)c1c(O)cccc1CCC1CCCCC1`, the outcome in test [1] was inactive. In test [2], the MIC was 12.5 µg/mL (≈ 50.3 µM).

`CCCCCCCCCOC(=O)c1ccccc1O`: the outcome in test [2] was inactive. Take `C=CC/C=C\C/C=C\CCCCCCCc1cccc(OC(C)=O)c1C(=O)O`: in test [1], the outcome was inactive. Moreover, in test [2], the MIC is > 800 µg/mL. For `CCCCC(C)Cc1cccc(O)c1C(=O)O` (configuration not stated), in that order: “inactive” and 50 µg/mL (≈ 212 µM).
